Converted amounts (≈) assume the structure as drawn. The source made the active and inactive calls. No cut-off for these calls is given here.
How the values were obtained:
Plutella xylostella = assay: Pesticidal activity against Plutella xylostella (diamondback moth) second-instar larvae grown on cruciferous vegetables leaves leaves as pest mortality at 600 mg/L measured 48 hr post compound exposure; format: functional
How it was run: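 Over 20 second-instar larvae on cruciferous vegetable leaves dipped 5 s in compound diluted in distilled water containing 0.05% Triton X-100, excess liquid removed. Kept in illumination box at 25 ± 1 °C; mortality recorded 48 h after treatment. Each test in triplicate.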

Tetranychus cinnabarinus [1] = assay: Pesticidal activity against Tetranychus cinnabarinus (carmine spider mite) third- instar larvae grown on Phaseolus vulgaris leaves assessed as pest mortality at 600 mg/L measured 48 hr post compound exposure; format: functional
How it was run: (§1)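 More than 20 third-instar mite larvae on Phaseolus vulgaris leaves dipped 5 s in compound solutions (water with 0.05% Triton X-100), excess liquor removed. Larvae held at 25 ± 1 °C in illumination box; mortality read at 48 h. Primary screen at 600 mg L⁻¹, follow-up at 400, 200, 100, 50 and 25 mg L⁻¹ with LC50 calculated. Triplicate tests.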

Aphis gossypii = assay: Pesticidal activity against Aphis gossypii (cotton aphid) third-instar nymphae grown on tender Hibiscus syriacus leaves assessed as pest mortality at 600 mg/L measured 24 hr post compound exposure; format: functional; details: in Hibiscus syriacus
How it was run: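 Leaf-dip bioassay: over 30 healthy apterous third-instar nymphs on tender Hibiscus syriacus leaves dipped 5 s in compound diluted in distilled water with 0.05% Triton X-100, excess fluid removed. Held in illumination box at 25 ± 1 °C; mortality scored after 24 h. Tests in triplicate.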

Tetranychus cinnabarinus [2] = assay: Pesticidal activity against Tetranychus cinnabarinus (carmine spider mite) third- instar larvae grown on Phaseolus vulgaris leaves assessed as conversion of corpus colour to black at 25 to 400 mg/L measured 48 hr post compound exposure; format: functional, organism-based
How it was run: (§2)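 Mite larvae (>20 third-instar on Phaseolus vulgaris leaves) leaf-dipped 5 s in compound at 400, 200, 100, 50 or 25 mg L⁻¹ in water with 0.05% Triton X-100, kept at 25 ± 1 °C. Movement of larvae observed at 1 h; corpse colour change to black observed at 48 h after treatment.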

Tetranychus cinnabarinus [3] = assay: Pesticidal activity against Tetranychus cinnabarinus (carmine spider mite) third- instar larvae grown on Phaseolus vulgaris leaves assessed as reduction in larval movement at 25 to 400 mg/L measured 1 hr post compound exposure; format: functional, organism-based; how it was run: as §2
Tetranychus cinnabarinus [4] = assay: Pesticidal activity against Tetranychus cinnabarinus (carmine spider mite) third- instar larvae grown on Phaseolus vulgaris leaves assessed as pest mortality measured 48 hr post compound exposure; format: functional; how it was run: as §1
Tetranychus cinnabarinus [5] = assay: Pesticidal activity against Tetranychus cinnabarinus (carmine spider mite) third- instar larvae grown on Phaseolus vulgaris leaves assessed as pest mortality at 25 mg/L measured 48 hr post compound exposure; format: functional; how it was run: as §1
Tetranychus cinnabarinus [6] = assay: Pesticidal activity against Tetranychus cinnabarinus (carmine spider mite) third- instar larvae grown on Phaseolus vulgaris leaves assessed as pest mortality at 100 mg/L measured 48 hr post compound exposure; format: functional; how it was run: as §1
Tetranychus cinnabarinus [7] = assay: Pesticidal activity against Tetranychus cinnabarinus (carmine spider mite) third- instar larvae grown on Phaseolus vulgaris leaves assessed as pest mortality at 400 mg/L measured 48 hr post compound exposure; format: functional; how it was run: as §1
Tetranychus cinnabarinus [8] = assay: Pesticidal activity against Tetranychus cinnabarinus (carmine spider mite) third- instar larvae grown on Phaseolus vulgaris leaves assessed as pest mortality at 50 mg/L measured 48 hr post compound exposure; format: functional; how it was run: as §1
Tetranychus cinnabarinus [9] = assay: Pesticidal activity against Tetranychus cinnabarinus (carmine spider mite) third- instar larvae grown on Phaseolus vulgaris leaves assessed as pest mortality at 200 mg/L measured 48 hr post compound exposure; format: functional; how it was run: as §1

Row | Compound | mortality at 600 µg/mL (Plutella xylostella) [%] | mortality at 600 µg/mL (Tetranychus cinnabarinus [1]) [%] | mortality at 600 µg/mL (Aphis gossypii) [%] | further results
1 | Cc1cccc(C(=O)NNCc2cccc(C(F)(F)F)c2)c1NC(=O)C(C)(C)C | 64 | 46.8 | 75 | –
2 | Cc1cccc(C(=O)NNCc2ccccc2)c1NC(=O)C(C)(C)C | 52 | 16.7 | 62.3 | –
3 | Cc1cc(Cl)cc(C(=O)NNCc2ccc(Cl)cc2Cl)c1NC(=O)CC(C)(C)C | 88 | 88.8 | 62 | –
4 | Cc1cc(Br)cc(C(=O)NNCc2cccc(C(F)(F)F)c2)c1NC(=O)CC(C)(C)C | 40 | 100 | 18.7 | Activity (Tetranychus cinnabarinus [2]): Active; Activity (Tetranychus cinnabarinus [3]): Active; LC50 (Tetranychus cinnabarinus [4]): 89.8 µg/mL (≈ 179 µM); mortality at 25 µg/mL (Tetranychus cinnabarinus [5]): 26%; mortality at 100 µg/mL (Tetranychus cinnabarinus [6]): 43.3%; mortality at 400 µg/mL (Tetranychus cinnabarinus [7]): 93.3%; mortality at 50 µg/mL (Tetranychus cinnabarinus [8]): 38.4%; mortality at 200 µg/mL (Tetranychus cinnabarinus [9]): 64.4%
5 | Cc1cc(Cl)cc(C(=O)NNCc2cccc(C(F)(F)F)c2)c1NC(=O)CC(C)(C)C | 76 | 77.2 | 58.3 | –
6 | Cc1cc(Br)cc(C(=O)NNCc2ccc(Cl)nc2)c1NC(=O)CC(C)(C)C | 40 | 23.4 | 25.9 | –
7 | Cc1cccc(C(=O)NNCc2cccc(C(F)(F)F)c2)c1NC(=O)CC(C)(C)C | 40 | 57.9 | 94.2 | –
8 | Cc1cc(Br)cc(C(=O)NNCc2cccc(C(F)(F)F)c2)c1NC(=O)C(C)(C)CCl | 52 | 72.7 | 78.6 | –
9 | Cc1cc(Cl)cc(C(=O)NNCc2ccc(Cl)nc2)c1NC(=O)C(C)(C)CCl | 16 | 47.1 | 30.6 | –
10 | CC(C)(C)C(=O)Nc1ccc(Cl)cc1C(=O)NNCc1ccc(F)cc1 | – | 73.8 | 91.3 | –
11 | Cc1cc(Cl)cc(C(=O)NNCc2ccc(F)cc2)c1NC(=O)C(C)(C)C | 88 | 73.8 | 41.5 | –
12 | Cc1cc(Cl)cc(C(=O)NNCc2ccc(Cl)cc2Cl)c1NC(=O)C(C)(C)CCl | – | 73.8 | 42.3 | –
13 | Cc1cc(Br)cc(C(=O)NNCc2cccc(C(F)(F)F)c2)c1NC(=O)C(C)(C)C | 16 | 19.8 | 54.2 | –
14 | Cc1cc(Br)cc(C(=O)NNCc2ccccc2Cl)c1NC(=O)CC(C)(C)C | 76 | 11.6 | 88 | –
15 | Cc1cc(Cl)cc(C(=O)NNCc2cccc(C(F)(F)F)c2)c1NC(=O)C(C)(C)C | 40 | 8.6 | 68.3 | –
16 | Cc1cc(Cl)cc(C(=O)NNCc2ccccc2)c1NC(=O)C(C)(C)CCl | 52 | 50.9 | 68.5 | –
17 | Cc1cc(Cl)cc(C(=O)NNCc2ccc(Cl)cc2Cl)c1NC(=O)C(C)(C)C | 64 | 69 | 77.8 | –
18 | Cc1cccc(C(=O)NNCc2ccccc2Cl)c1NC(=O)C(C)(C)C | 64 | 5.9 | 92.2 | –
19 | Cc1cccc(C(=O)NNCc2ccccc2)c1NC(=O)C(C)(C)CCl | 52 | 79.3 | 95.6 | –
20 | Cc1cc(Cl)cc(C(=O)NNCc2ccccc2Cl)c1NC(=O)CC(C)(C)C | 52 | 100 | 65.5 | Activity (Tetranychus cinnabarinus [2]): Active; Activity (Tetranychus cinnabarinus [3]): Active; LC50 (Tetranychus cinnabarinus [4]): 27.9 µg/mL (≈ 66.1 µM); mortality at 25 µg/mL (Tetranychus cinnabarinus [5]): 38.4%; mortality at 100 µg/mL (Tetranychus cinnabarinus [6]): 80.4%; mortality at 400 µg/mL (Tetranychus cinnabarinus [7]): 92.2%; mortality at 50 µg/mL (Tetranychus cinnabarinus [8]): 74.1%; mortality at 200 µg/mL (Tetranychus cinnabarinus [9]): 86.4%
21 | Cc1cc(Cl)cc(C(=O)NNCc2ccccc2Cl)c1NC(=O)C(C)(C)CCl | 64 | 11 | 14.5 | –
22 | Cc1cc(Br)cc(C(=O)NNCc2ccccc2)c1NC(=O)C(C)(C)CCl | 52 | 20.3 | 84.6 | –

Row | Compound | mortality at 600 µg/mL (Plutella xylostella) [%] | mortality at 600 µg/mL (Tetranychus cinnabarinus [1]) [%] | mortality at 600 µg/mL (Aphis gossypii) [%] | further results
23 | Cc1cc(Cl)cc(C(=O)NNCc2ccccc2)c1NC(=O)CC(C)(C)C | 94 | 70.1 | 70.4 | –
24 | Cc1cc(Cl)cc(C(=O)NNCc2ccccc2)c1NC(=O)C(C)(C)C | 34 | 92.5 | 52.4 | –
25 | Cc1cc(Cl)cc(C(=O)NNCc2ccc(F)cc2)c1NC(=O)C(C)(C)CCl | 64 | 67 | 81.5 | –
26 | Cc1cc(Br)cc(C(=O)NNCc2ccccc2)c1NC(=O)CC(C)(C)C | 22 | 78.1 | 96.6 | –
27 | CC(C)(C)C(=O)Nc1ccc(Cl)cc1C(=O)NNCc1cccc(C(F)(F)F)c1 | 28 | 73.8 | 28.9 | –
28 | Cc1cc(Br)cc(C(=O)NNCc2ccc(Cl)nc2)c1NC(=O)C(C)(C)CCl | 52 | 55.8 | 33.3 | –
29 | Cc1cccc(C(=O)NNCc2ccc(Cl)nc2)c1NC(=O)CC(C)(C)C | 100 | 19.3 | 65.5 | –
30 | Cc1cc(Br)cc(C(=O)NNCc2ccccc2Cl)c1NC(=O)C(C)(C)CCl | 76 | 95.7 | 8.5 | Activity (Tetranychus cinnabarinus [2]): Active; Activity (Tetranychus cinnabarinus [3]): Active; LC50 (Tetranychus cinnabarinus [4]): 51.7 µg/mL (≈ 106 µM); mortality at 25 µg/mL (Tetranychus cinnabarinus [5]): 36.5%; mortality at 100 µg/mL (Tetranychus cinnabarinus [6]): 62.6%; mortality at 400 µg/mL (Tetranychus cinnabarinus [7]): 89.6%; mortality at 50 µg/mL (Tetranychus cinnabarinus [8]): 44.9%; mortality at 200 µg/mL (Tetranychus cinnabarinus [9]): 83.6%
31 | Cc1cccc(C(=O)NNCc2ccc(Cl)cc2Cl)c1NC(=O)C(C)(C)C | 50 | 52.9 | 89.4 | –
32 | CC(C)(C)CC(=O)Nc1ccc(Cl)cc1C(=O)NNCc1ccccc1F | 28 | 77.6 | 1.8 | –
33 | Cc1cc(Br)cc(C(=O)NNCc2ccc(Cl)cc2Cl)c1NC(=O)C(C)(C)CCl | 70 | 82.5 | 3.8 | –
34 | Cc1cc(Cl)cc(C(=O)NNCc2cccc(C(F)(F)F)c2)c1NC(=O)C(C)(C)CCl | 52 | 61.8 | 5.1 | –
35 | Cc1cc(Br)cc(C(=O)NNCc2ccccc2)c1NC(=O)C(C)(C)C | 50 | 64.9 | 86.1 | –
36 | Cc1cc(Br)cc(C(=O)NNCc2ccccc2Cl)c1NC(=O)C(C)(C)C | 64 | 40.1 | 49.1 | –
37 | Cc1cccc(C(=O)NNCc2ccccc2Cl)c1NC(=O)C(C)(C)CCl | 22 | 46.7 | 68.8 | –
38 | CC(C)(C)c1ccc(CSc2cnn(C(C)(C)C)c(=O)c2Cl)cc1 [PYRIDABEN] | – | – | – | LC50 (Tetranychus cinnabarinus [4]): 5.5 µg/mL (≈ 15.1 µM); mortality at 25 µg/mL (Tetranychus cinnabarinus [5]): 97.7%; mortality at 100 µg/mL (Tetranychus cinnabarinus [6]): 100%; mortality at 400 µg/mL (Tetranychus cinnabarinus [7]): 100%; mortality at 50 µg/mL (Tetranychus cinnabarinus [8]): 100%; mortality at 200 µg/mL (Tetranychus cinnabarinus [9]): 100%
39 | Cc1cc(Br)cc(C(=O)NNCc2ccc(Cl)cc2Cl)c1NC(=O)C(C)(C)C | 34 | 77 | 90.2 | –
40 | Cc1cc(Cl)cc(C(=O)NNCc2ccc(Cl)nc2)c1NC(=O)C(C)(C)C | 50 | 81.3 | 24.2 | –
41 | Cc1cc(Br)cc(C(=O)NNCc2ccc(Cl)nc2)c1NC(=O)C(C)(C)C | 64 | 19.3 | 96.2 | –
42 | Cc1cc(Cl)cc(C(=O)NNCc2ccccc2F)c1NC(=O)C(C)(C)CCl | 100 | 61.1 | 70.2 | –
43 | Cc1cc(Cl)cc(C(=O)NNCc2ccccc2F)c1NC(=O)C(C)(C)C | 76 | 80.5 | 38.9 | –
